Our source for the MIC80 values is ChEMBL document CHEMBL1806394, “Synthesis, in vitro evaluation and molecular docking studies of new triazole derivatives as antifungal agents” (2011).

≈ marks a conversion by molar mass, not a printed value.

Holding throughout (type): functional
One assay relates to Candida parapsilosis. The assay is described as follows: Antifungal activity against Candida parapsilosis by micro-broth dilution method. The following applies: Lodderomyces parapsilosis. The essentials: (§1)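 MIC80 determined by broth microdilution following NCCLS methods. C. albicans SC5314 and Y0109 and C. neoformans BLS108 served as quality-control strains and were included in every assay. Fluconazole, itraconazole, voriconazole and amphotericin B were run as positive controls.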
(In broth dilution the organism is exposed to a series of concentrations in liquid medium.)

For a further assay, the system named is Candida tropicalis. Put plainly: Antifungal activity against Candida tropicalis by micro-broth dilution method. The essentials:
as §1

In assay [1] the test system is Candida albicans. Put plainly: Antifungal activity against Candida albicans Y0109 by micro-broth dilution method. The essentials:
as §1

Another assay deals with Aspergillus fumigatus. Put plainly: Antifungal activity against Aspergillus fumigatus by micro-broth dilution method. The essentials:
as §1

The subject of another assay is Kluyveromyces marxianus. The assay is described as follows: Antifungal activity against Candida kefyr by micro-broth dilution method.
A further assay concerns Cryptococcus neoformans. The assay is described as follows: Antifungal activity against Cryptococcus neoformans BLS108 by micro-broth dilution method. The essentials:
as §1

Assay [2] relates to Candida albicans. Put plainly: Antifungal activity against Candida albicans SC5314 by micro-broth dilution method. The essentials:
as §1

Another assay deals with Trichophyton rubrum. The assay is described as follows: Antifungal activity against Trichophyton rubrum by micro-broth dilution method. The essentials:
as §1

For the compound `CCCCc1ccc(C(=O)Nc2ccc(-n3cnn(CC(O)(Cn4cncn4)c4ccc(F)cc4F)c3=O)cc2)cc1` (single isomer, unassigned), the MIC80 in the assay with Candida parapsilosis is 0.0625 µg/mL (≈ 0.109 µM); against Candida tropicalis, 0.25 µg/mL (≈ 0.436 µM); in the assay on Candida albicans [1] it was 0.0156 µg/mL (≈ 0.0272 µM); against Aspergillus fumigatus, > 64 µg/mL; against Kluyveromyces marxianus, > 64 µg/mL; against Cryptococcus neoformans, > 64 µg/mL. For the same compound, the results for the MIC80 against Candida albicans [2] and in the assay with Trichophyton rubrum were 0.0156 µg/mL (≈ 0.0272 µM) and > 64 µg/mL, respectively.
Take `O=C(Nc1ccc(-n2cnn(CC(O)(Cn3cncn3)c3ccc(F)cc3F)c2=O)cc1)c1ccc(Cl)cc1` (single isomer, unassigned): the MIC80 in the assay with Candida parapsilosis is 1 µg/mL (≈ 1.81 µM); against Candida tropicalis it was 1 µg/mL (≈ 1.81 µM); against Candida albicans [1], 1 µg/mL (≈ 1.81 µM); against Aspergillus fumigatus, > 64 µg/mL; against Kluyveromyces marxianus, 1 µg/mL (≈ 1.81 µM); against Cryptococcus neoformans, 0.0625 µg/mL (≈ 0.113 µM). The results for the MIC80 against Candida albicans [2] and in the assay on Trichophyton rubrum were 1 µg/mL (≈ 1.81 µM) and > 64 µg/mL, respectively.
With `C[C@@H](c1ncncc1F)[C@](O)(Cn1cncn1)c1ccc(F)cc1F` [VORICONAZOLE], the MIC80 against Candida parapsilosis, in the assay with Candida tropicalis, against Candida albicans [1], in the assay on Aspergillus fumigatus, against Kluyveromyces marxianus and in the assay with Cryptococcus neoformans was 0.0039 µg/mL (≈ 0.0112 µM) throughout. The MIC80 against Candida albicans [2] came to 0.0039 µg/mL (≈ 0.0112 µM); in the assay on Trichophyton rubrum, 0.0156 µg/mL (≈ 0.0447 µM).
With `Cc1ccc(C(=O)Nc2ccc(-n3cnn(CC(O)(Cn4cncn4)c4ccc(F)cc4F)c3=O)cc2)cc1` (single isomer, unassigned), the MIC80 in the assay on Candida parapsilosis is 0.25 µg/mL (≈ 0.47 µM); in the assay on Candida tropicalis, 1 µg/mL (≈ 1.88 µM); in the assay with Candida albicans [1], 0.0625 µg/mL (≈ 0.118 µM); in the assay on Aspergillus fumigatus it was > 64 µg/mL; in the assay with Kluyveromyces marxianus, 16 µg/mL (≈ 30.1 µM); with Cryptococcus neoformans, > 64 µg/mL. For the same compound, the values for the MIC80 in the assay on Candida albicans [2] and against Trichophyton rubrum were 0.0625 µg/mL (≈ 0.118 µM) and > 64 µg/mL, respectively.
On to `O=C(/C=C/c1cccc(F)c1)Nc1ccc(-n2cnn(CC(O)(Cn3cncn3)c3ccc(F)cc3F)c2=O)cc1` (single isomer, unassigned), for which the MIC80 against Candida parapsilosis was 16 µg/mL (≈ 28.5 µM); with Candida tropicalis, > 64 µg/mL; with Candida albicans [1], 16 µg/mL (≈ 28.5 µM); with Aspergillus fumigatus, > 64 µg/mL; with Kluyveromyces marxianus, > 64 µg/mL; against Cryptococcus neoformans it was > 64 µg/mL. For the same compound, the values for the MIC80 in the assay with Candida albicans [2] and in the assay on Trichophyton rubrum were 16 µg/mL (≈ 28.5 µM) and > 64 µg/mL, respectively.
As for `C[C@@H]1[C@H](O)[C@@H](C)/C=C/C=C/C=C/C=C/C=C/C=C/C=C/[C@H](O[C@@H]2O[C@H](C)[C@@H](O)[C@H](N)[C@@H]2O)C[C@@H]2O[C@](O)(C[C@@H](O)C[C@@H](O)[C@H](O)CC[C@@H](O)C[C@@H](O)CC(=O)O[C@H]1C)C[C@H](O)[C@H]2C(=O)O` [AMPHOTERICIN B], the MIC80 against Candida parapsilosis came out at 0.25 µg/mL (≈ 0.271 µM); against Candida tropicalis, 1 µg/mL (≈ 1.08 µM); against Candida albicans [1] it was 0.25 µg/mL (≈ 0.271 µM); against Aspergillus fumigatus, 1 µg/mL (≈ 1.08 µM); in the assay with Kluyveromyces marxianus, 0.25 µg/mL (≈ 0.271 µM); against Cryptococcus neoformans, 1 µg/mL (≈ 1.08 µM). The MIC80 against Candida albicans [2] is 0.25 µg/mL (≈ 0.271 µM); with Trichophyton rubrum it was 4 µg/mL (≈ 4.33 µM).
For the compound `O=C(Nc1ccc(-n2cnn(CC(O)(Cn3cncn3)c3ccc(F)cc3F)c2=O)cc1)c1cccc(Cl)c1` (single isomer, unassigned), the MIC80 was 0.00024 µg/mL (≈ 0.000435 µM) against Candida parapsilosis; 1 µg/mL (≈ 1.81 µM) in the assay on Candida tropicalis; 0.00024 µg/mL (≈ 0.000435 µM) with Candida albicans [1]; > 64 µg/mL in the assay with Aspergillus fumigatus; 4 µg/mL (≈ 7.25 µM) against Kluyveromyces marxianus; 16 µg/mL (≈ 29 µM) with Cryptococcus neoformans. Moreover, the MIC80 was 0.00024 µg/mL (≈ 0.000435 µM) against Candida albicans [2] and > 64 µg/mL with Trichophyton rubrum.
In the case of `O=C(Nc1ccc(-n2cnn(CC(O)(Cn3cncn3)c3ccc(F)cc3F)c2=O)cc1)c1cccc(Br)c1` (single isomer, unassigned), the MIC80 with Candida parapsilosis was 16 µg/mL (≈ 26.8 µM); in the assay with Candida tropicalis, 16 µg/mL (≈ 26.8 µM); with Candida albicans [1], 16 µg/mL (≈ 26.8 µM); against Aspergillus fumigatus, > 64 µg/mL; against Kluyveromyces marxianus, 64 µg/mL (≈ 107 µM); with Cryptococcus neoformans, > 64 µg/mL. The results for the MIC80 against Candida albicans [2] and against Trichophyton rubrum were 4 µg/mL (≈ 6.71 µM) and > 64 µg/mL, respectively.
As to `O=C(/C=C/c1ccc(Br)cc1)Nc1ccc(-n2cnn(CC(O)(Cn3cncn3)c3ccc(F)cc3F)c2=O)cc1` (single isomer, unassigned), the MIC80 in the assay with Candida parapsilosis is 1 µg/mL (≈ 1.61 µM); with Candida tropicalis, > 64 µg/mL; against Candida albicans [1], 4 µg/mL (≈ 6.43 µM); against Aspergillus fumigatus, > 64 µg/mL; in the assay with Kluyveromyces marxianus, > 64 µg/mL; in the assay with Cryptococcus neoformans, > 64 µg/mL. Besides, the values for the MIC80 in the assay with Candida albicans [2] and in the assay with Trichophyton rubrum were 1 µg/mL (≈ 1.61 µM) and > 64 µg/mL, respectively.
As for `N#Cc1cccc(/C=C/C(=O)Nc2ccc(-n3cnn(CC(O)(Cn4cncn4)c4ccc(F)cc4F)c3=O)cc2)c1` (single isomer, unassigned), the MIC80 in the assay on Candida parapsilosis was 16 µg/mL (≈ 28.1 µM); against Candida tropicalis, 64 µg/mL (≈ 113 µM); against Candida albicans [1], 16 µg/mL (≈ 28.1 µM); against Aspergillus fumigatus, > 64 µg/mL; in the assay with Kluyveromyces marxianus, > 64 µg/mL; with Cryptococcus neoformans, > 64 µg/mL. The MIC80 is 16 µg/mL (≈ 28.1 µM) against Candida albicans [2] and > 64 µg/mL in the assay with Trichophyton rubrum.
For `Cc1ccc(C(=O)Nc2ccc(-n3cnn(CC(O)(Cn4cncn4)c4ccc(F)cc4F)c3=O)cc2)cc1C` (single isomer, unassigned), the MIC80 against Candida parapsilosis is 0.25 µg/mL (≈ 0.458 µM); in the assay with Candida tropicalis, 0.25 µg/mL (≈ 0.458 µM); in the assay with Candida albicans [1], 0.25 µg/mL (≈ 0.458 µM); with Aspergillus fumigatus, > 64 µg/mL; in the assay on Kluyveromyces marxianus, 4 µg/mL (≈ 7.33 µM); in the assay with Cryptococcus neoformans, 64 µg/mL (≈ 117 µM). Also, the MIC80 against Candida albicans [2] was 0.25 µg/mL (≈ 0.458 µM); against Trichophyton rubrum, > 64 µg/mL.
For the compound `COc1cccc(C(=O)Nc2ccc(-n3cnn(CC(O)(Cn4cncn4)c4ccc(F)cc4F)c3=O)cc2)c1` (single isomer, unassigned), the MIC80 was 0.0625 µg/mL (≈ 0.114 µM) in the assay on Candida parapsilosis; 1 µg/mL (≈ 1.83 µM) against Candida tropicalis; 0.0625 µg/mL (≈ 0.114 µM) with Candida albicans [1]; > 64 µg/mL in the assay on Aspergillus fumigatus; 16 µg/mL (≈ 29.2 µM) with Kluyveromyces marxianus; > 64 µg/mL against Cryptococcus neoformans. The MIC80 against Candida albicans [2] was 0.0625 µg/mL (≈ 0.114 µM); in the assay on Trichophyton rubrum it was > 64 µg/mL.
In the case of `O=C(/C=C/c1cccc(Br)c1)Nc1ccc(-n2cnn(CC(O)(Cn3cncn3)c3ccc(F)cc3F)c2=O)cc1` (single isomer, unassigned), the MIC80 is 16 µg/mL (≈ 25.7 µM) in the assay with Candida parapsilosis; 1 µg/mL (≈ 1.61 µM) in the assay with Candida tropicalis; 1 µg/mL (≈ 1.61 µM) in the assay with Candida albicans [1]; > 64 µg/mL with Aspergillus fumigatus; > 64 µg/mL in the assay on Kluyveromyces marxianus; 16 µg/mL (≈ 25.7 µM) against Cryptococcus neoformans. Moreover, the results for the MIC80 with Candida albicans [2] and with Trichophyton rubrum were 1 µg/mL (≈ 1.61 µM) and > 64 µg/mL, respectively.
As for `Cc1ccc(/C=C/C(=O)Nc2ccc(-n3cnn(CC(O)(Cn4cncn4)c4ccc(F)cc4F)c3=O)cc2)cc1` (single isomer, unassigned), the MIC80 is > 64 µg/mL with Candida parapsilosis; 4 µg/mL (≈ 7.17 µM) with Candida tropicalis; 4 µg/mL (≈ 7.17 µM) in the assay on Candida albicans [1]; > 64 µg/mL against Aspergillus fumigatus; > 64 µg/mL against Kluyveromyces marxianus; > 64 µg/mL in the assay on Cryptococcus neoformans. The values for the MIC80 in the assay with Candida albicans [2] and in the assay on Trichophyton rubrum were 1 µg/mL (≈ 1.79 µM) and > 64 µg/mL, respectively.
As to `COc1ccc(C(=O)Nc2ccc(-n3cnn(CC(O)(Cn4cncn4)c4ccc(F)cc4F)c3=O)cc2)cc1` (single isomer, unassigned), the MIC80 was 1 µg/mL (≈ 1.83 µM) with Candida parapsilosis; 4 µg/mL (≈ 7.31 µM) against Candida tropicalis; 1 µg/mL (≈ 1.83 µM) in the assay on Candida albicans [1]; > 64 µg/mL against Aspergillus fumigatus; 16 µg/mL (≈ 29.2 µM) in the assay on Kluyveromyces marxianus; > 64 µg/mL in the assay on Cryptococcus neoformans. For the same compound, the MIC80 was 1 µg/mL (≈ 1.83 µM) with Candida albicans [2] and > 64 µg/mL with Trichophyton rubrum.
For `Cc1cccc(C(=O)Nc2ccc(-n3cnn(CC(O)(Cn4cncn4)c4ccc(F)cc4F)c3=O)cc2)c1` (single isomer, unassigned), the MIC80 against Candida parapsilosis was 0.0625 µg/mL (≈ 0.118 µM); in the assay with Candida tropicalis, 1 µg/mL (≈ 1.88 µM); in the assay on Candida albicans [1], 0.0625 µg/mL (≈ 0.118 µM); in the assay on Aspergillus fumigatus, > 64 µg/mL; with Kluyveromyces marxianus, > 64 µg/mL; in the assay on Cryptococcus neoformans it was > 64 µg/mL. For the same compound, the MIC80 with Candida albicans [2] was 0.0625 µg/mL (≈ 0.118 µM); against Trichophyton rubrum, > 64 µg/mL.

Broadly, the MIC80 is an inhibitory concentration at the 80% level, which refers to growth in some studies and to a panel of isolates in others. A low value points to greater potency.
